Test results reported in ChEMBL document CHEMBL1949609, “Synthesis and biological evaluation of novel sinomenine derivatives as anti-inflammatory agents” (Eur J Med Chem, 2012).
Active and inactive are the calls of the source. No cut-off for these calls is given here.

How the values were obtained:
RAW264.7 [1] = assay: Inhibition of MAPK-mediated NFkappa B subunit p65 phosphorylation in LPS-stimulated mouse RAW264.7 cells at 10 uM at 6 hrs by Western blot analysis; format: cell-based
In short: (§1)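 Cells were given compound at 10 µM with LPS 500 ng/mL and lysed (Triton X-100 buffer) at 2, 4 and 6 h. Protein was quantified by BCA, run on 10% SDS-PAGE and transferred to PVDF. Blots were probed for total and phosphorylated JNK, ERK1/2, p38, NF-κB p65 and IκBα.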

[2] = target: Transcription factor p65 (Mus musculus) (UniProt Q04207); assay: Inhibition of NF-kappaB subunit p65 DNA binding activity in LPS-stimulated mouse RAW264.7 cells at 10 uM after 20 mins by electrophoretic mobility shift assay; format: cell-based
Transcription factor p65 (Mus musculus), sequence (Q04207 whole entry): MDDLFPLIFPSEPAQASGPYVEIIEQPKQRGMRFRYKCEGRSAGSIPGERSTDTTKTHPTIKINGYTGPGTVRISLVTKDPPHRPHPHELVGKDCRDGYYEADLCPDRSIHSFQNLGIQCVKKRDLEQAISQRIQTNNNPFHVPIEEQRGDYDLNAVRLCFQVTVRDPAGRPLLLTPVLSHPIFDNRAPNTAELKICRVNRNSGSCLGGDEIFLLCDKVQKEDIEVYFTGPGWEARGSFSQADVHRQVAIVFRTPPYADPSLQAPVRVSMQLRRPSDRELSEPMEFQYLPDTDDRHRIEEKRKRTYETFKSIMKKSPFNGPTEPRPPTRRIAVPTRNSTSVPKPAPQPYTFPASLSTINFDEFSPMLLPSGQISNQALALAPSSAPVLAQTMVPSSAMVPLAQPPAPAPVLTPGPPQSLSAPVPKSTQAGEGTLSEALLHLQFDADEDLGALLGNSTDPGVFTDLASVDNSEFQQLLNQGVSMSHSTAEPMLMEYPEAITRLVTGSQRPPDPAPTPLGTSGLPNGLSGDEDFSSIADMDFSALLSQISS
In short: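 Nuclear extract (5 µg) was incubated with a biotin-labelled NF-κB consensus probe for 20 min at room temperature. Complexes were resolved on a 6% native gel in 0.5× TBE at 4 °C, then transferred to nylon and detected by chemiluminescence. Specificity was checked by 100-fold unlabelled competitor and p65 antibody supershift.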

Mus musculus [3] = assay: Antiinflammatory activity in BALB/c mouse assessed as decrease in LPS-induced serum TNFalpha level at 15 mg/kg, ip QD administered 3 days prior to LPS challenge measured after 3 hrs by ELISA; format: functional, organism-based; set-up: dose 15 mg/kg
In short: (§2)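 Balb/c mice were dosed i.p. at 15 mg/kg daily for 3 days (olive oil vehicle) before LPS 20 mg/kg i.p. Blood was drawn 3 h after LPS, and serum TNF-α and IL-6 were measured by ELISA. n = 6.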

RAW264.7 [4] = assay: Inhibition of LPS-induced JNK phosphorylation in mouse RAW264.7 cells at 10 uM after 4 to 6 hrs by Western blot analysis; format: cell-based; in short: as §1
Mus musculus [5] = assay: Antiinflammatory activity in BALB/c mouse assessed as increase in survival rate at 15 mg/kg, ip QD administered 3 days prior to LPS challenge measured after 3 hrs (reference value: 10%); format: functional; details: route intraperitoneal
[6] = target: T1, NF-kappa-B inhibitor alpha (Mus musculus) (UniProt Q9Z1E3); assay: Inhibition of IKappaBalpha degradation in LPS-stimulated mouse RAW264.7 cells at 10 uM at 4 to 6 hrs by Western blot analysis; format: cell-based; in short: as §1
T1 sequence (whole entry): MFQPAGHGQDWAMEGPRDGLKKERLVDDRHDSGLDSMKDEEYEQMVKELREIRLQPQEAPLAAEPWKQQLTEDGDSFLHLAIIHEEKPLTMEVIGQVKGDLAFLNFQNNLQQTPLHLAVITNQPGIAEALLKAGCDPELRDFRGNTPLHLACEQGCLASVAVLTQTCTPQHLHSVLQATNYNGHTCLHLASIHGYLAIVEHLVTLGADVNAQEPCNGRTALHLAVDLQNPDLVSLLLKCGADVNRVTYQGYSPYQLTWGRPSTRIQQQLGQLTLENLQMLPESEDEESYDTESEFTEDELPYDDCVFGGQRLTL

[7] = target: T2, Mitogen-activated protein kinase 1 and 3 (ERK2 and ERK1) (Mus musculus) (UniProt P63085+Q63844); assay: […] of LPS-induced Erk1/2 phosphorylation in mouse RAW264.7 cells at 10 uM after 4 to 6 hrs by Western blot analysis; format: cell-based; in short: as §1
T2 sequence (P63085 whole entry, looked up): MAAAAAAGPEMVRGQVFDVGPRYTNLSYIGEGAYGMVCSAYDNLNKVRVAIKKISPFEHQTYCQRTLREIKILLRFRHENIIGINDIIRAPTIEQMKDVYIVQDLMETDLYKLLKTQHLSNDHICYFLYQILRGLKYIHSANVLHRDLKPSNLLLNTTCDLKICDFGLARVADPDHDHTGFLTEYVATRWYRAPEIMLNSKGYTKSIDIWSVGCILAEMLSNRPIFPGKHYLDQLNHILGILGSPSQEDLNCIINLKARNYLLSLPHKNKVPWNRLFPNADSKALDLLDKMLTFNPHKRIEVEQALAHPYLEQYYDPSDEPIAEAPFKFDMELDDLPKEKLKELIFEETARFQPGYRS
T2 sequence (Q63844 whole entry, looked up): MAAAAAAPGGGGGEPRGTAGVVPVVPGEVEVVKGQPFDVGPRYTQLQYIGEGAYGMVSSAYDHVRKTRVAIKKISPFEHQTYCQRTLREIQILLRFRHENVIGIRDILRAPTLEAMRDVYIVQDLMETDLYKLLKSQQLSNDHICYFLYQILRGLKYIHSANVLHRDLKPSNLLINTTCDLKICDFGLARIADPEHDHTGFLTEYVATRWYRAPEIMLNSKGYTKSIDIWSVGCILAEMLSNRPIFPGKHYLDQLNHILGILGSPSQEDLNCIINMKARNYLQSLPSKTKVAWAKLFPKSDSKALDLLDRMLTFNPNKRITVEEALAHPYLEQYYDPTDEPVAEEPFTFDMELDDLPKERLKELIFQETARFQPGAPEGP

RAW264.7 [8] = assay: Antiinflammatory activity in mouse RAW264.7 cells assessed as inhibition of LPS-induced IL-6 production at 10 uM after 24 hrs by ELISA (reference value: 13412 +/- 1167.6 pg/ml); format: functional
In short: (§3)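 RAW264.7 cells (DMEM, 5% FBS, 37 °C, 5% CO2) were exposed to compound at 10 µM plus LPS 500 ng/mL at the same time, with 0.1% DMSO final. Supernatant TNF-α and IL-6 were measured by ELISA at 6, 12 and 24 h.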

RAW264.7 [9] = assay: Antiinflammatory activity in mouse RAW264.7 cells assessed as inhibition of LPS-induced IL-6 production at 10 uM after 6 hrs by ELISA (reference value: 1046.1 +/- 111.2 pg/ml); format: functional; in short: as §3
[10] = target: T1, NF-kappa-B inhibitor alpha (Mus musculus); assay: Inhibition of LPS-induced IkappaBalpha phosphorylation in mouse RAW264.7 cells at 10 uM at 6 hrs by Western blot analysis; format: cell-based; in short: as §1
RAW264.7 [11] = assay: Antiinflammatory activity in mouse RAW264.7 cells assessed as inhibition of LPS-induced TNFalpha production at 10 uM after 12 hrs by ELISA (reference value: 4126.8 +/- 282 pg/ml); format: functional; in short: as §3
RAW264.7 [12] = assay: Antiinflammatory activity in mouse RAW264.7 cells assessed as inhibition of LPS-induced IL-6 production at 10 uM after 12 hrs by ELISA (reference value: 2145.1 +/- 368.7 pg/ml); format: functional; in short: as §3
[13] = target: Transcription factor p65 (Mus musculus) (UniProt Q04207); assay: Inhibition of NF-kappaB subunit p65 DNA binding activity in LPS-stimulated mouse RAW264.7 cells at 10 uM after 24 hrs by luciferase reporter gene assay; format: cell-based
RAW264.7 [14] = assay: Antiinflammatory activity in mouse RAW264.7 cells assessed as inhibition of LPS-induced nitric oxide production after 24 hrs by Griess method; format: functional, cell-based; details: RAW264.7, 24 h
In short: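 Cells were treated with compound (0.5–100 µM; 0.1% DMSO final) and LPS 500 ng/mL together for 24 h. Nitrite in the medium was read with Griess reagent (10 min, room temperature, dark) at OD540. IC50 comes from three separate experiments, each in triplicate.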

RAW264.7 [15] = assay: Antiinflammatory activity in mouse RAW264.7 cells assessed as inhibition of LPS-induced TNFalpha production at 10 uM after 6 hrs by ELISA (reference value: 2646.1 +/- 499.8 pg/ml); format: functional; in short: as §3
[16] = target: MAP kinase p38 (Mus musculus) (UniProt P47811+O08911+Q9WUI1+Q9Z1B7); assay: Inhibition of LPS-induced MAPK p38 phosphorylation in mouse RAW264.7 cells at 10 uM after 4 to 6 hrs by Western blot analysis; format: cell-based; in short: as §1
RAW264.7 [17] = assay: Antiinflammatory activity in mouse RAW264.7 cells assessed as inhibition of LPS-induced TNFalpha production at 10 uM after 24 hrs by ELISA (reference value: 10124 +/- 1137.2 pg/ml); format: functional; in short: as §3
Mus musculus [18] = assay: Antiinflammatory activity in BALB/c mouse assessed as decrease in LPS-induced mortality at 15 mg/kg, ip QD administered 3 days prior to LPS challenge; format: functional, organism-based; set-up: dose 15 mg/kg
In short: (§4)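 Balb/c mice (~20 g), 10 per group, given compound in olive oil at 15 mg/kg i.p. once daily for 3 days, then LPS 20 mg/kg i.p. Cumulative survival was followed after LPS and analysed by Kaplan–Meier against LPS-only mice.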

RAW264.7 [19] = assay: Cytotoxicity against mouse RAW264.7 cells after 24 hrs by MTT assay; format: cell-based; details: RAW264.7, 24 h
In short: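 Growth of non-LPS RAW264.7 cells was measured by MTT after 24 h with compound: MTT for 4 h, formazan dissolved in DMSO, OD570. Untreated cells were set as 100% viability. IC50 is the concentration giving 50% growth inhibition.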

Mus musculus [20] = assay: Antiinflammatory activity in BALB/c mouse assessed as decrease in LPS-induced serum IL-6 level at 15 mg/kg, ip QD administered 3 days prior to LPS challenge measured after 3 hrs by ELISA; format: functional, organism-based; set-up: dose 15 mg/kg; in short: as §2
[21] = target: Transcription factor p65 (Mus musculus) (UniProt Q04207); assay: Inhibition of NF-kappaB subunit p65 DNA binding activity in LPS-stimulated mouse RAW264.7 cells at 20 uM after 24 hrs by luciferase reporter gene assay; format: cell-based
RAW264.7 [22] = assay: Antiinflammatory activity in mouse RAW264.7 cells assessed as inhibition of LPS-induced IL-6 production at 10 uM after 6 to 24 hrs by ELISA; format: functional, cell-based; in short: as §3
RAW264.7 [23] = assay: Antiinflammatory activity in mouse RAW264.7 cells assessed as inhibition of LPS-induced TNFalpha production at 10 uM after 6 to 24 hrs by ELISA; format: functional, cell-based; in short: as §3
[24] = target: T1, NF-kappa-B inhibitor alpha (Mus musculus); assay: Inhibition of IKappaBalpha degradation in LPS-stimulated mouse RAW264.7 cells at 10 uM by Western blot analysis; format: cell-based; in short: as §1
Mus musculus [25] = assay: Antiinflammatory activity in BALB/c mouse assessed as increase in survival rate at 15 mg/kg, ip QD administered 3 days prior to LPS challenge measured after 19 hrs; format: functional; details: route intraperitoneal; in short: as §4
[26] = target: T1, NF-kappa-B inhibitor alpha (Mus musculus); assay: Inhibition of LPS-induced IkappaBalpha phosphorylation in mouse RAW264.7 cells at 10 uM after 4 to 6 hrs by Western blot analysis; format: cell-based; in short: as §1
[27] = target: T2, Mitogen-activated protein kinase 1 and 3 (ERK2 and ERK1) (Mus musculus); assay: Inhibition of LPS-induced Erk1/2 phosphorylation in mouse RAW264.7 cells at 10 uM after 4 to 6 hrs by Western blot analysis; format: cell-based; in short: as §1
[28] = target: Transcription factor p65 (Mus musculus) (UniProt Q04207); assay: Inhibition of NF-kappaB subunit p65 DNA binding activity in LPS-stimulated mouse RAW264.7 cells at 5 to 20 uM by electrophoretic mobility shift assay; format: cell-based
[29] = target: T1, NF-kappa-B inhibitor alpha (Mus musculus); assay: Inhibition of LPS-induced IkappaBalpha phosphorylation in mouse RAW264.7 cells at 10 uM at 4 hrs by Western blot analysis; format: cell-based; in short: as §1
RAW264.7 [30] = assay: Inhibition of MAPK-mediated NFkappa B subunit p65 phosphorylation in LPS-stimulated mouse RAW264.7 cells at 10 uM after 4 to 6 hrs by Western blot analysis; format: cell-based; in short: as §1
[31] = target: Transcription factor p65 (Mus musculus) (UniProt Q04207); assay: Inhibition of NF-kappaB subunit p65 DNA binding activity in LPS-stimulated mouse RAW264.7 cells at 5 to 20 uM by luciferase reporter gene assay; format: cell-based

| SMILES | Activity (Mus musculus [3]) | inhibition (RAW264.7 [4]) | survival at 15 mg/kg (Mus musculus [5]) | Activity (RAW264.7 [8]) | Activity (RAW264.7 [9]) | Activity (RAW264.7 [11]) | Activity (RAW264.7 [12]) | IC50 (RAW264.7 [14]) | Activity (RAW264.7 [15]) | inhibition [16] | Activity (RAW264.7 [17]) | IC50 (RAW264.7 [19]) | Activity (Mus musculus [20]) | other results |
| --- | --- | --- | --- | --- | --- | --- | --- | --- | --- | --- | --- | --- | --- | --- |
| COC1=C[C@@H]2[C@@H]3Cc4ccc(OC)c(OCCCOc5c(OC)ccc6c5[C@@]57CCN(C)[C@@H](C6)[C@H]5C=C(OC)C(=O)C7)c4[C@]2(CCN3C)CC1=O | Active | inactive | 70% | 13096.9 pg/mL | 949.7 pg/mL | 3501.9 pg/mL | 1667.8 pg/mL | 15.2 µM | 1817.6 pg/mL | inactive | 8303.2 pg/mL | 41.1 µM | Active | inhibition (RAW264.7 [1]): Active; inhibition [2]: inactive; inhibition [6]: Active; Activity [7]: Active; inhibition [10]: Active; inhibition [13]: inactive; Activity (Mus musculus [18]): Active; inhibition [21]: Active |
| COC1=C[C@@H]2[C@@H]3Cc4ccc(OC)c(O)c4[C@]2(CCN3C)CC1=O [SINOMENINE] |  |  |  |  |  |  |  | > 200 µM |  |  |  | > 200 µM |  | inhibition (RAW264.7 [22]): inactive; inhibition (RAW264.7 [23]): inactive |
| CCCCCCCCC(=O)Oc1c(OC)ccc2c1[C@@]13CCN(C)[C@@H](C2)[C@H]1C=C(OC)C(=O)C3 | Active | Active | 30% | 486.3 pg/mL | 148.5 pg/mL | 4503.8 pg/mL | 223.7 pg/mL | 24.1 µM | 2338.5 pg/mL | Active | 9728.9 pg/mL | 58.2 µM | Active | inhibition [24]: Active; survival at 15 mg/kg (Mus musculus [25]): 30%; inhibition [26]: Active; inhibition [27]: Active; inhibition [28]: Active; inhibition [29]: inactive; inhibition (RAW264.7 [30]): Active; inhibition [31]: Active |
